Results of several laboratories.
Protocols differ between the studies behind these lines.
Matrix: Caco-2

SMILES	setting	Papp B→A [×10⁻⁶ cm/s]
N#C[C@@]1(c2ccc3c(N)ncnn23)O[C@H](CO)[C@@H](O)[C@H]1O	10 µM, 2 h	25.4
C[C@H]1O[C@@H](O[C@H]2[C@@H](O)C[C@H](O[C@H]3[C@@H](O)C[C@H](O[C@H]4CC[C@@]5(C)[C@H](CC[C@@H]6[C@@H]5C[C@@H](O)[C@]5(C)[C@@H](C7=CC(=O)OC7)CC[C@]65O)C4)O[C@@H]3C)O[C@@H]2C)C[C@H](O)[C@@H]1O	10 µM, 2 h	13.6
COc1cc(NC(=O)Cn2cc(Cl)c3cc(F)c(-c4cnn(C)c4)cc32)cc(OC)c1OC		1.51
N#Cc1ccc(C[C@H](Nc2nnc(-c3ccc(F)cc3)s2)C(=O)N2CCc3ccccc32)cc1	100 µM, 2 h	314
CCCCCOC(=O)Nc1nc(=O)n([C@@H]2O[C@H](C)[C@@H](O)[C@H]2O)cc1F	4 h	14.3
N#Cc1ccc(C[C@H](NC(=O)c2cc3cc(F)ccc3[nH]2)C(=O)N2CCc3ccccc32)cc1	100 µM, 2 h	386
COc1ccc(-c2coc3cc(O)cc(O)c3c2=O)cc1	100 µg/mL, 2 h	21.2
CC[C@]1(O)C[C@@H]2CN(CCc3c([nH]c4ccccc34)[C@@](C(=O)OC)(c3cc4c(cc3OC)N(C)[C@H]3[C@@](O)(C(=O)OC)[C@H](OC(C)=O)[C@]5(CC)C=CCN6CC[C@]43[C@@H]65)C2)C1	10 µM, 2 h	22.9
O=C(CCc1ccc(O)cc1)c1c(O)cc(O)cc1O	100 µg/mL, 2 h	12.2
Cc1cc(C)c(CNC(=O)c2cc(Cl)c3c(c2C)O[C@@](C)([C@H]2CC[C@H](N(C)C)CC2)O3)c(=O)[nH]1	30 µM	19
C[C@@H]1O[C@@H](OC[C@H]2O[C@@H](Oc3c(-c4ccc(OCCO)c(OCCO)c4)oc4cc(OCCO)cc(O)c4c3=O)[C@H](O)[C@@H](O)[C@@H]2O)[C@H](O)[C@H](O)[C@H]1O	100 µg/mL, 2 h	2.67
N#Cc1ccc(C[C@H](Nc2ncc(-c3ccc(F)cc3)o2)C(=O)N2CCc3ccccc32)cc1	100 µM, 2 h	200
COc1ccc([C@@H]2CC(=O)c3c(O)cc(O)cc3O2)cc1O	100 µg/mL, 2 h	21.4
C[C@H]1O[C@@H](O[C@H]2[C@@H](O)C[C@H](O[C@H]3[C@@H](O)C[C@H](O[C@H]4CC[C@@]5(C)[C@H](CC[C@@H]6[C@@H]5C[C@@H](O)[C@]5(C)[C@@H](C7=CC(=O)OC7)CC[C@]65O)C4)O[C@@H]3C)O[C@@H]2C)C[C@H](O)[C@@H]1O	5 µM, 2 h	17.9
